ChEMBL document CHEMBL4706643 (J Med Chem, 2021)
The source made the active and inactive calls. The rule behind the calls is not given here.

What was measured:
[1] = tested on: Hepatitis delta virus; assay: Antiviral activity against HDV infected in NTCP-edited FVB mouse assessed as decrease in viral RNA levels in liver at 30 mg/kg, po administered for 8 days via gavage followed by HDV challenge at day 2 and measured at day 8 post infection by qPCR analysis; details: time 8.0 day
[2] = AUC (0 to infinity) in C57BL/6 mouse at 10 mg/kg, ip; format: ADME, organism-based; parameters: time infinity, route intraperitoneal, dose 10 mg/kg; details: in vivo
Procedure, shortened: (§1)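 Male C57BL/6 mice, n = 3, dosed IV at 5 mg/kg, IP at 10 mg/kg or by oral gavage (PO) at 10 mg/kg. All doses formulated in DMSO:cremophor:0.9% NaCl = 5:5:90. AUC from time zero to infinity (h*ng/mL) was derived from plasma drug levels and is reported as the mean of the males.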

[3] = tested on: HepG2; assay: Inhibition of tree shrew NTCP-mediated [3H]-TCA uptake expressed in human HepG2 cells at 2 uM incubated for 2 hrs followed by substrate addition and measured for 10 mins by microbeta liquid scintillation counter analysis; format: cell-based; details: Scandentia
Procedure, shortened: (§2)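 HepG2 cells expressing NTCP (human, mouse, monkey or tree shrew) seeded 4–6 h, PMM 20–24 h; compound 2 h, then Na+ Ringer's buffer with 2 μM 3H-TCA, 37 °C 10 min; PBS washes, lysis in 1% Triton X-100, scintillation counting. Single-concentration lines at 2 μM.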

[4] = Cmax in C57BL/6 mouse at 10 mg/kg, po; format: ADME, organism-based; parameters: route oral, dose 10 mg/kg; details: in vivo
Procedure, shortened: (§3)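 Male C57BL/6 mice (n = 3), single dose IV 5 mg/kg, IP 10 mg/kg or PO 10 mg/kg in DMSO:cremophor:0.9% NaCl 5:5:90; plasma parameters reported as means.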

[5] = Half life in C57BL/6 mouse plasma at 5 mg/kg, iv; format: ADME, organism-based
Procedure, shortened: as §3

[6] = target: T1, Hepatic sodium/bile acid cotransporter (Homo sapiens, UniProt Q14973); assay: Inhibition of human NTCP-mediated [3H]-TCA uptake expressed in human HepG2 cells at 2 uM incubated for 2 hrs followed by substrate addition and measured for 10 mins by microbeta liquid scintillation counter analysis; format: cell-based; details: hepg2, 2.167 h, time 130 min
T1 sequence (Q14973 whole entry): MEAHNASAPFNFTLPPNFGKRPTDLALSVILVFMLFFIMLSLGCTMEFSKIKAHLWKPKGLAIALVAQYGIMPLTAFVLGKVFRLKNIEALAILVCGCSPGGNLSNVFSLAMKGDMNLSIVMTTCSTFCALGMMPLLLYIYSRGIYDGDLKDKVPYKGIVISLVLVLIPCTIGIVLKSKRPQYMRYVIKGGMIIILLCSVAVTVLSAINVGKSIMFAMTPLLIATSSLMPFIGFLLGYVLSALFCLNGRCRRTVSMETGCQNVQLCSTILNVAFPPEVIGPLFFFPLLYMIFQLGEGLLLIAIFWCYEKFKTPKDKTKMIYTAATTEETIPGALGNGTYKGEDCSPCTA
Procedure, shortened: as §2

[7] = Clearance in C57BL/6 mouse at 5 mg/kg, iv; format: ADME, organism-based; details: in vivo
Procedure, shortened: as §3

[8] = Immunosuppressive activity in C57B/L mouse spleen T cells assessed as inhibition of anti-CD3 induced T cell proliferation incubated for 48 hrs by CFSE staining based flow cytometric analysis; format: tissue-based
Procedure, shortened: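 Spleen T cells from adult C57B/L mouse, CFSE-labelled, cultured in RPMI-1640 on anti-CD3-coated wells with compound or DMSO; stained with PE-anti-CD4 before flow cytometric proliferation analysis. Legend gives 48 h stimulation, methods 72 h; 2 μM compounds.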

[9] = target: T2, Hepatic sodium/bile acid cotransporter (Mus musculus, UniProt O08705); assay: Inhibition of mouse NTCP-mediated [3H]-TCA uptake expressed in human HepG2 cells at 2 uM incubated for 2 hrs followed by substrate addition and measured for 10 mins by microbeta liquid scintillation counter analysis; format: cell-based; details: hepg2, 2.167 h, time 130 min
T2 sequence (O08705 whole entry): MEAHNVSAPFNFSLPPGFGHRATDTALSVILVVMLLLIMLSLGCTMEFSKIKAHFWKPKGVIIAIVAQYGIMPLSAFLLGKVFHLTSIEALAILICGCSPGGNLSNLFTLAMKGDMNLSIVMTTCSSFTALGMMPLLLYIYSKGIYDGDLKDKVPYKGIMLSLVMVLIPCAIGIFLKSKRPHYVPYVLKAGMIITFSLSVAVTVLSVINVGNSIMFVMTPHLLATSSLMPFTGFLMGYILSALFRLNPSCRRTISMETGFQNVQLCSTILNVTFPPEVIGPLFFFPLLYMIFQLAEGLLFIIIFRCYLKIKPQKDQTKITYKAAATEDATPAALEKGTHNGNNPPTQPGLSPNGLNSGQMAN
Procedure, shortened: as §2

[10] = AUC (0 to infinity) in C57BL/6 mouse at 5 mg/kg, iv; format: ADME, organism-based; parameters: time infinity, route intravenous, dose 5 mg/kg; details: in vivo
Procedure, shortened: as §1

[11] = target: T1, Hepatic sodium/bile acid cotransporter; assay: Inhibition of Myr95F binding to human NTCP expressed in HepG2 cells assessed as decrease in cell membrane staining at 1 uM incubated for 2 hrs by fluorescence staining based analysis; details: hepg2, 2 h
Procedure, shortened: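 HepG2-NTCP cells stained with fluorescent Myr59F pre-S1 peptide in presence of DMSO, compound (1 μM) or Myr47 (200 nM); membrane staining intensity quantified.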

[12] = tested on: Hepatitis delta virus; assay: Antiviral activity against HDV infected in C57B/L transgenic mouse harbouring human NTCP assessed as decrease in viral RNA levels in liver at 40 mg/kg, ip administered for 2 consecutive days followed by HDV challenge at day 2 and measured at day 8 post infection by qPCR analysis; format: functional, organism-based; details: time 8.0 day
Procedure, shortened: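 Neonatal hNTCP-transgenic C57B/L mice received 40 mg/kg i.p. before HDV inoculation, either once or on two consecutive days (n = 4 per group; vehicle group n = 5). HDV was given at 5 × 10⁹ Geq i.p. on day 9 after birth, and mice were sacrificed on day 15. Liver RNA was assayed by RT-qPCR on cDNA from 20 ng RNA, with NTCP mRNA also measured. Group medians are shown.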

[13] = Tmax in C57BL/6 mouse at 10 mg/kg, po; format: ADME, organism-based; details: in vivo
Procedure, shortened: as §3

[14] = tested on: HepG2; assay: Inhibition of monkey NTCP-mediated [3H]-TCA uptake expressed in human HepG2 cells at 2 uM incubated for 2 hrs followed by substrate addition and measured for 10 mins by microbeta liquid scintillation counter analysis; format: cell-based; details: Macaca mulatta
Procedure, shortened: as §2

[15] = tested on: HepG2; assay: Cytotoxicity against human HepG2 cells at 100 uM; format: cell-based; details: hepg2, 100 µM
[16] = tested on: Hepatitis B virus; assay: Antiviral activity against HBV genotype B infected in human HepG2-NTCP cells assessed as reduction in HBeAg secretion at 2 uM cells inoculated with virus for 4 hrs at room temperature and 37 degree C for 24 hrs followed inoculum changed with PMM medium for every 2 days until day 5 post infection by ELISA; format: functional, organism-based; details: time 28.0 hrs
Procedure, shortened: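 HepG2-NTCP cells seeded 4–6 h, then primary maintenance medium 20–24 h; virus inoculum plus compound dilutions 4 h at room temperature, then 37 °C 24 h; medium changed every 2 days to PMM with 2% FBS until day 5 post infection. Secreted HBeAg measured by ELISA; IC50 by nonlinear regression from six or more points, three repeats.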

## CC[C@@H]1NC(=O)[C@H]([C@@H]2O[C@@H](Sc3cccc(OCc4ccccc4)c3)C[C@H]2C)N(C)C(=O)[C@H](C(C)C)N(C)C(=O)[C@H](CC(C)C)N(C)C(=O)[C@H](CC(C)C)N(C)C(=O)[C@@H](C)NC(=O)[C@H](C)NC(=O)[C@H](CC(C)C)N(C)C(=O)[C@H](C(C)C)NC(=O)[C@H](CC(C)C)N(C)C(=O)CN(C)C1=O
[1]
  Activity: Active
[2]
  AUC(0-inf): 87400 ng·h/mL
[3]
  inhibition: Active
[4]
  Cmax: 2290 ng/mL
[5]
  half-life: 6.03 h
[6]
  inhibition (INH): Active
[7]
  clearance: 2.1 mL/min/kg
[8]
  Activity: Non-Toxic
[9]
  inhibition (INH): Active
[10]
  AUC(0-inf): 39700 ng·h/mL
[11]
  inhibition (INH): Active
[12]
  Activity: Active
[13]
  Tmax: 1 h
[14]
  inhibition: Active
[15]
  Activity: Non-Toxic
[16]
  Activity: Active
